Laboratory results taken from ChEMBL document CHEMBL4177633 (Bioorg Med Chem, 2017).
pEC50, pIC50, pKi: −log10 of the molar value. Calls of active or inactive are those of the source. The rule behind the calls is not given here.

Tests used:
[1] = test system: U-937; assay: Inhibition of [ethanolamine-1-3H]AEA uptake in human U937 cell homogenate preincubated for 20 mins followed by AEA addition measured after 5 mins by scintillation counting method; assay type: functional, cell-based; conditions: in the assay text read “intact human U937 cells” for “human U937 cell homogenate”
In short: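 Intact U937 cells (0.5 × 10^6) in serum-free medium. Preincubated 20 min at 37 °C with compound at a 10 μM screening concentration, then 5 min at 37 °C with 100 nM AEA plus 0.5 nM [ethanolamine-1-3H]AEA. Stopped on ice and by rapid filtration over GF/C filters presoaked in PBS/0.2% BSA. Washed with ice-cold PBS/1% fatty acid-free BSA, then scintillation counted.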

[2] = target: T1, Fatty-acid amide hydrolase 1 (Homo sapiens, UniProt O00519); assay: Inhibition of FAAH in human U937 cell homogenate assessed as decrease in [ethanolamine-1-3H]AEA levels preincubated for 30 mins followed by AEA addition measured after 15 mins by liquid scintillation counting method
T1 sequence (O00519 whole entry): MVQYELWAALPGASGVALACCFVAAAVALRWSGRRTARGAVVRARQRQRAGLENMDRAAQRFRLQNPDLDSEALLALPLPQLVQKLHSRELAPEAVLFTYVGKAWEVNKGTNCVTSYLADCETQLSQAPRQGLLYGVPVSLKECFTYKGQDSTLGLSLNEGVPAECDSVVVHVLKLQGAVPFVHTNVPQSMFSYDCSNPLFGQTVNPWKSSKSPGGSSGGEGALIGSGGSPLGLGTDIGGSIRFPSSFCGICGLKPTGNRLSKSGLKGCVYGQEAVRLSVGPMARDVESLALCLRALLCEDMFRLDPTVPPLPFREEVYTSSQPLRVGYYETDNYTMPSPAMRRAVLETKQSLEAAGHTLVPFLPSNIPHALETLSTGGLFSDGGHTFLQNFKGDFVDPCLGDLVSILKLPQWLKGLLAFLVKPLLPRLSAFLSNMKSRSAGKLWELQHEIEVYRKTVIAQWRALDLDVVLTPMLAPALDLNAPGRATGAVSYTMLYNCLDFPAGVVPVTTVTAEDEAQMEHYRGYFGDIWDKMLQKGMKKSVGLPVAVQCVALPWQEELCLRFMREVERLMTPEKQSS
In short: (§1)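 U937 cell homogenate (100 μg) in 10 mM Tris-HCl, 1 mM EDTA, pH 8, 0.1% fatty acid-free BSA. Compound screened at 10 μM, 30 min at 37 °C. Then 100 nM AEA with 1 nM [ethanolamine-1-3H]AEA tracer added, 15 min at 37 °C. Stopped with ice-cold CHCl3:MeOH (1:1), centrifuged, tritium in aqueous phase counted by liquid scintillation. Data as mean with 95% CI, n = 3.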

[3] = target: Cannabinoid receptor 2 (Homo sapiens, UniProt P34972); assay: Displacement of [3H]CP55,940 from human CB2 receptor expressed in CHO-K1 cell membranes after 1.5 hrs by liquid scintillation counting assay
[4] = target: T2, Monoglyceride lipase (Homo sapiens, UniProt Q99685); assay: Inhibition of MAGL in human U937 cell homogenate assessed as decrease in [ethanolamine-1-3H]AEA levels preincubated for 30 mins followed by AEA addition measured after 15 mins by liquid scintillation counting method; in short: as §1
T2 sequence (Q99685 whole entry): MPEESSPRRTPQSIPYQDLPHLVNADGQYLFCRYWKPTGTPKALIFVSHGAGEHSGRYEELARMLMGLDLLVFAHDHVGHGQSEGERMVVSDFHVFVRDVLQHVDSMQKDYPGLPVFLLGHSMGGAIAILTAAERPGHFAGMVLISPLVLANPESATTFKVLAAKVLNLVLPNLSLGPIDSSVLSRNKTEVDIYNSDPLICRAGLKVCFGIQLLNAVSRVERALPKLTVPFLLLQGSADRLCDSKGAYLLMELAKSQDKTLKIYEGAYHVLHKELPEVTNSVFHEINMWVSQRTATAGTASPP

[5] = target: T3, Fatty-acid amide hydrolase 1 (Homo sapiens) (UniProt O00519); assay: Inhibition of FAAH in human U937 cell homogenate assessed as decrease in [ethanolamine-1-3H]AEA levels up to 10 uM preincubated for 30 mins followed by AEA addition measured after 15 mins by liquid scintillation counting method; in short: as §1
T3 sequence (whole entry): T1 sequence (O00519 whole entry)

[6] = target: T4, Monoglyceride lipase (Homo sapiens) (UniProt Q99685); assay: Inhibition of MAGL in human U937 cell homogenate assessed as decrease in [ethanolamine-1-3H]AEA levels up to 10 uM preincubated for 30 mins followed by AEA addition measured after 15 mins by liquid scintillation counting method; in short: as §1
T4 sequence (whole entry): T2 sequence (Q99685 whole entry)

[7] = target: T5, Cannabinoid receptor 1 (Homo sapiens, UniProt P21554); assay: Positive allosteric modulation of human CB1 receptor expressed in CHO-K1 cell membranes assessed as induction of [3H]CP55,940 binding after 1.5 hrs by liquid scintillation counting assay; assay type: functional
[8] = target: T5, Cannabinoid receptor 1; assay: Negative allosteric modulation of human CB1 receptor expressed in HEK293 cells assessed as inhibition of 33 nM CP55,940-induced SRE transcriptional activity after 5 hrs by luciferase reporter gene assay; assay type: functional, cell-based
[9] = target: T5, Cannabinoid receptor 1; assay: Positive allosteric modulation of human CB1 receptor expressed in CHO-K1 cell membranes assessed as induction of [3H]CP55,940 binding at 100 uM after 1.5 hrs by liquid scintillation counting assay relative to control; assay type: functional
[10] = target: T5, Cannabinoid receptor 1; assay: Positive allosteric modulation of human CB1 receptor expressed in CHO-K1 cell membranes assessed as induction of [3H]CP55,940 binding up to 10 uM after 1.5 hrs by liquid scintillation counting assay; assay type: functional

Sequence of Cannabinoid receptor 2 (P34972 whole entry): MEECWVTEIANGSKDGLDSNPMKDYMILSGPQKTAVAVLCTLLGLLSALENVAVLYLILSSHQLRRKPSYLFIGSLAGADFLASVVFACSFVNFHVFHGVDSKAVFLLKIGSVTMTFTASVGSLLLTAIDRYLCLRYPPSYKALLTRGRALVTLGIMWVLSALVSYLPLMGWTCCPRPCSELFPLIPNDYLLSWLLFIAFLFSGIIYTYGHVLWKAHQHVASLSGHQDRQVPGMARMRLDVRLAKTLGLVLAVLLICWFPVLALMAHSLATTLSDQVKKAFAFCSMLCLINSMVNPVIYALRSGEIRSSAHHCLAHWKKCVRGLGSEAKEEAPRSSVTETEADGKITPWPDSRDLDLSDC
T5 sequence (P21554 whole entry): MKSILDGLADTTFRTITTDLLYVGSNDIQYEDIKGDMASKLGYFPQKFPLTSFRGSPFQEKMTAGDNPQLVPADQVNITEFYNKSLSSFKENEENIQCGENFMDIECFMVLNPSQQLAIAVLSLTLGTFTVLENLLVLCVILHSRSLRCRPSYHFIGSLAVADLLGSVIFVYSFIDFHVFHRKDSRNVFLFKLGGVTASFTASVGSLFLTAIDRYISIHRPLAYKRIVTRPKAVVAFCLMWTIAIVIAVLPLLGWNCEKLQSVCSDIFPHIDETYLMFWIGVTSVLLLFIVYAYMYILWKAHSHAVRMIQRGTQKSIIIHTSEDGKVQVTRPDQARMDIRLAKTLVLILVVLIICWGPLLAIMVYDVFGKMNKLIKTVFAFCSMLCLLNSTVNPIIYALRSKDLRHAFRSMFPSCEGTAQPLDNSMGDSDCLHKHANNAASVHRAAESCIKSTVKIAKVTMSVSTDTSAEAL

| Compound | pIC50 [1] | pIC50 [2] | pKi [3] | pIC50 [4] | inhibition [5] | inhibition [6] | Activity [7] | pEC50 [7] | pIC50 [8] | Activity [9] [%] | Activity [10] |
| --- | --- | --- | --- | --- | --- | --- | --- | --- | --- | --- | --- |
| O=C(Nc1ccc(Cl)cc1)Nc1cccc(Nc2cccc(N3CCCC3)n2)c1 | < 5.00 | < 5.00 | 4.28 | < 5.00 | inactive | inactive |  |  |  |  |  |
| O=C(Nc1ccc(Cl)cc1)Nc1cccc(-c2cccc(N3CCCC3)n2)c1 | < 5.00 | 5.68 | < 5.00 |  |  | inactive |  |  |  |  |  |
| O=C(Nc1ccc(Cl)cc1)Nc1cccc(Nc2cccc(N3CCCC3)c2)c1 | < 5.00 | < 5.00 | < 4.00 | < 5.00 | inactive | inactive |  | 4.87 | 5.02 |  |  |

Other lines, results leading:

| pIC50 [1] | pIC50 [2] | pKi [3] | pIC50 [4] | inhibition [5] | inhibition [6] | Activity [7] | pEC50 [7] | pIC50 [8] | Activity [9] [%] | Activity [10] | Compound |
| --- | --- | --- | --- | --- | --- | --- | --- | --- | --- | --- | --- |
| < 5.00 | < 5.00 | 4.30 | < 5.00 | inactive | inactive | Dose-dependent effect | 7.37 | 6.54 |  |  | O=C(Nc1ccc(Cl)cc1)Nc1cccc(-c2cccc(N3CCCC3)c2)c1 |
| < 5.00 | < 5.00 | < 4.00 | < 5.00 | inactive | inactive |  | < 5.00 | 5.72 | 10 | Active | O=C(Cc1ccc(Cl)cc1)Nc1cccc(-c2cccc(N3CCCC3)c2)c1 |
